# Assay results published in ChEMBL document CHEMBL1137710, “Synthesis and in vitro antitumor activity of new quinoxaline derivatives” (2009).
# Columns and labels:
# Format in all cases: functional
# NCI-H460 = test: Anticancer activity against human NCI-H460 cells assessed as cell growth at 100 uM after 48 hrs by sulforhodamine B assay; settings: NCI-H460, 48 h, read-out: Activity
# MCF7 [1] = test: Anticancer activity against human MCF7 cells assessed as cell growth at 100 uM after 48 hrs by sulforhodamine B assay; settings: MCF7, 48 h, read-out: Activity
# SF-268 [2] = test: Anticancer activity against human SF268 cells assessed as cell growth at 100 uM after 48 hrs by sulforhodamine B assay; settings: SF-268, 48 h, read-out: Activity
# HL-60(TB) = test: Growth inhibition of human HL-60(TB) cells after 48 hrs by sulforhodamine B assay; settings: HL-60, 48 h
# How it was run: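 Tested only on compounds active in a three-line prescreen, in the NCI 60-human-tumour-cell-line panel over a 5-log dose range. Values come from dose–response curves as log10 molar GI50, the concentration inhibiting 50% net cell growth. Log10 TGI (total growth inhibition) and log10 LC50 (50% net cell death) were derived too. Mean graph midpoints include insensitive lines at the highest concentration tested.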
# K562 = test: Growth inhibition of human K562 cells after 48 hrs by sulforhodamine B assay; settings: K562, 48 h
# How it was run: (§1)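 NCI 60-human-tumor-cell-line panel, with compounds tested over a 5-log dose range. Values are taken from dose-response curves as log10 molar concentrations: GI50 is 50% net growth inhibition, TGI is total growth inhibition, and LC50 is 50% net cell death.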
# [3] = Growth inhibition of human […] cells after 48 hrs by sulforhodamine B assay; how it was run: as §1
# HOP-62 = test: Growth inhibition of human HOP62 cells after 48 hrs by sulforhodamine B assay; settings: HOP-62, 48 h; how it was run: as §1
# NCI-H322M = test: Growth inhibition of human NCI-H322M cells after 48 hrs by sulforhodamine B assay; how it was run: as §1
# NCI-H522 = test: Growth inhibition of human NCI-H522 cells after 48 hrs by sulforhodamine B assay; settings: NCI-H522, 48 h; how it was run: as §1
# SW-620 = test: Growth inhibition of human SW620 cells after 48 hrs by sulforhodamine B assay; settings: SW-620, 48 h
# How it was run: (§2)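 Run in the NCI 60-human-tumour-cell-line panel, tested over a 5-log dose range. Dose–response curves gave three values per cell line, each as a log10 molar concentration: GI50 (50% inhibition of net cell growth), TGI (total inhibition of net growth) and LC50 (50% net cell death). The mean graph midpoint is the arithmetic mean over all lines, with insensitive lines entered at the highest concentration tested.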
# SF-268 [4] = test: Growth inhibition of human SF268 cells after 48 hrs by sulforhodamine B assay; settings: SF-268, 48 h; how it was run: as §1
# SNB-19 = test: Growth inhibition of human SNB19 cells after 48 hrs by sulforhodamine B assay; settings: SNB-19, 48 h; how it was run: as §2
# U-251 = test: Growth inhibition of human U251 cells after 48 hrs by sulforhodamine B assay; settings: U-251, 48 h; how it was run: as §2
# LOX IMVI = test: Growth inhibition of human LOXIMVI cells after 48 hrs by sulforhodamine B assay; how it was run: as §1
# M14 = test: Growth inhibition of human M14 cells after 48 hrs by sulforhodamine B assay; settings: M14, 48 h; how it was run: as §1
# SK-MEL-28 = test: Growth inhibition of human SK-MEL-28 cells after 48 hrs by sulforhodamine B assay; settings: SK-MEL-28, 48 h; how it was run: as §1
# UACC-62 = test: Growth inhibition of human UACC62 cells after 48 hrs by sulforhodamine B assay; settings: UACC-62, 48 h; how it was run: as §2
# IGROV-1 = test: Growth inhibition of human IGROV1 cells after 48 hrs by sulforhodamine B assay; settings: IGROV-1, 48 h; how it was run: as §1
# OVCAR-3 = test: Growth inhibition of human OVCAR-3 cells after 48 hrs by sulforhodamine B assay; settings: OVCAR-3, 48 h; how it was run: as §1
# OVCAR-4 = test: Growth inhibition of human OVCAR4 cells after 48 hrs by sulforhodamine B assay; settings: OVCAR-4, 48 h; how it was run: as §1
# OVCAR-8 = test: Growth inhibition of human OVCAR8 cells after 48 hrs by sulforhodamine B assay; settings: OVCAR-8, 48 h; how it was run: as §1
# 786-0 = test: Growth inhibition of human 786-0 cells after 48 hrs by sulforhodamine B assay; settings: 786-0, 48 h; how it was run: as §1
# CAKI-1 = test: Growth inhibition of human Caki1 cells after 48 hrs by sulforhodamine B assay; settings: CAKI-1, 48 h; how it was run: as §1
# UO-31 = test: Growth inhibition of human UO31 cells after 48 hrs by sulforhodamine B assay; settings: UO-31, 48 h; how it was run: as §2
# PC-3 = test: Growth inhibition of human PC3 cells after 48 hrs by sulforhodamine B assay; settings: PC-3, 48 h; how it was run: as §1
# NCI/ADR-RES = test: Growth inhibition of human NCI/ADR-RES cells after 48 hrs by sulforhodamine B assay; how it was run: as §1
# [5] = Growth inhibition of human Hs 578T cells after 48 hrs by sulforhodamine B assay; how it was run: as §1
# MDA-MB-435 = test: Growth inhibition of human MDA-MB-435 cells after 48 hrs by sulforhodamine B assay; settings: MDA-MB-435, 48 h; how it was run: as §1
# MCF7 [6] = test: Growth inhibition of human MCF7 cells after 48 hrs by sulforhodamine B assay; settings: MCF7, 48 h; how it was run: as §1
# [7] = read-out: pLC50 (the source's name) (converted)
structure (smiles),measurement,setting,value
Nc1cc(N)c2nc(-c3ccccc3)c(NCc3ccc(F)cc3)nc2c1,growth at 100 µM,NCI-H460,1%
same,growth at 100 µM,MCF7 [1],1%
same,growth at 100 µM,SF-268 [2],1%
same,GI50,HL-60(TB),3.89 µM
same,LC50,HL-60(TB),> 100 µM
same,TGI,HL-60(TB); read-out: pTGI (converted),> 100 µM
same,GI50,K562,4.37 µM
same,LC50,K562,> 100 µM
same,TGI,K562; read-out: pTGI (converted),> 100 µM
same,GI50,[3],2.51 µM
same,LC50,[3],> 100 µM
same,TGI,[3]; read-out: pTGI (converted),6.31 µM
same,GI50,HOP-62,38.9 µM
same,LC50,HOP-62,> 100 µM
same,TGI,HOP-62; read-out: pTGI (converted),> 100 µM
same,GI50,NCI-H322M,3.47 µM
same,LC50,NCI-H322M,40.7 µM
same,TGI,NCI-H322M; read-out: pTGI (converted),11.5 µM
same,GI50,NCI-H522,> 100 µM
same,LC50,NCI-H522,> 100 µM
same,TGI,NCI-H522; read-out: pTGI (converted),> 100 µM
same,GI50,SW-620,2.19 µM
same,CC50,SW-620; [7],> 100 µM
same,TGI,SW-620; read-out: pTGI (converted),9.55 µM
same,GI50,SF-268 [4],2.82 µM
same,LC50,SF-268 [4],40.7 µM
same,TGI,SF-268 [4]; read-out: pTGI (converted),7.59 µM
same,GI50,SNB-19,6.61 µM
same,LC50,SNB-19,52.5 µM
same,TGI,SNB-19; read-out: pTGI (converted),20 µM
same,GI50,U-251,1.58 µM
same,LC50 (50% net cell kill),U-251,6.31 µM
same,TGI,U-251; read-out: pTGI (converted),3.16 µM
same,GI50,LOX IMVI,1.51 µM
same,LC50,LOX IMVI,6.61 µM
same,TGI,LOX IMVI; read-out: pTGI (converted),3.16 µM
same,GI50,M14,23.4 µM
same,CC50,M14; [7],> 100 µM
same,TGI,M14; read-out: pTGI (converted),56.2 µM
same,GI50,SK-MEL-28,1.91 µM
same,CC50,SK-MEL-28; [7],7.41 µM
same,TGI,SK-MEL-28; read-out: pTGI (converted),3.8 µM
same,GI50,UACC-62,15.5 µM
same,CC50,UACC-62; [7],56.2 µM
same,TGI,UACC-62; read-out: pTGI (converted),29.5 µM
same,GI50,IGROV-1,3.09 µM
same,CC50,IGROV-1; [7],> 100 µM
same,TGI,IGROV-1; read-out: pTGI (converted),> 100 µM
same,GI50,OVCAR-3,2.4 µM
same,CC50,OVCAR-3; [7],> 100 µM
same,TGI,OVCAR-3; read-out: pTGI (converted),6.46 µM
same,GI50,OVCAR-4,1.7 µM
same,CC50,OVCAR-4; [7],60.3 µM
same,TGI,OVCAR-4; read-out: pTGI (converted),8.13 µM
same,GI50,OVCAR-8,2.63 µM
same,CC50,OVCAR-8; [7],21.9 µM
same,TGI,OVCAR-8; read-out: pTGI (converted),6.03 µM
same,GI50,786-0,23.4 µM
same,CC50,786-0; [7],> 100 µM
same,TGI,786-0; read-out: pTGI (converted),61.7 µM
same,GI50,CAKI-1,15.1 µM
same,CC50,CAKI-1; [7],89.1 µM
same,TGI,CAKI-1; read-out: pTGI (converted),37.2 µM
same,GI50,UO-31,3.8 µM
same,CC50,UO-31; [7],> 100 µM
same,TGI,UO-31; read-out: pTGI (converted),> 100 µM
same,GI50,PC-3,3.47 µM
same,CC50,PC-3; [7],> 100 µM
same,TGI,PC-3; read-out: pTGI (converted),15.5 µM
same,GI50,NCI/ADR-RES,2.45 µM
same,CC50,NCI/ADR-RES; [7],28.2 µM
same,TGI,NCI/ADR-RES; read-out: pTGI (converted),5.75 µM
same,GI50,[5],4.9 µM
same,CC50,[5]; [7],> 100 µM
same,TGI,[5]; read-out: pTGI (converted),> 100 µM
same,GI50,MDA-MB-435,2 µM
same,CC50,MDA-MB-435; [7],6.92 µM
same,TGI,MDA-MB-435; read-out: pTGI (converted),3.72 µM
same,GI50,MCF7 [6],3.02 µM
same,CC50,MCF7 [6]; [7],> 100 µM
same,TGI,MCF7 [6]; read-out: pTGI (converted),> 100 µM
